Measurements from ChEMBL document CHEMBL4043282, “Discovery of the First Potent, Selective, and Orally Bioavailable Signal Peptide Peptidase-Like 2a (SPPL2a) Inhibitor Displaying Pronounced Immunomodulatory Effects In Vivo” (J Med Chem, 2018).
The source made the active and inactive calls. The rule behind the calls is not given here.

Tests used:
[1] = Octanol-buffer partition coefficient, log P of the compound by LC/MS/MS based shake flask method; assay type: physicochemical
[2] = Inhibition of human SPP expressed in human U2OS cells using EGFP-labeled EnvSigSeq-SEAP as substrate after 24 hrs by Hoechst staining based high content imaging assay; assay type: cell-based
Outline: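 Stable U-2 OS lines expressing human SPPL2a, SPPL2b or SPP constitutively (mouse SPPL2a line analogous, mouse TNFα(aa1-77)-NTF-EGFP-NLS) with doxycycline-inducible EGFP substrate. 3000 cells/well, 3−4 h, then 11-point inhibitor 100 μM to 1 nM, 0.9% DMSO, 5 μg/mL doxycycline, 24 h 37 °C. PFA fixed, Hoechst nuclei; nuclear minus cytoplasmic EGFP intensity; inhibition vs 0.5 μM reference and DMSO; IC50 by nonlinear regression.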

[3] = target: T1, Signal peptide peptidase-like 2A (Rattus norvegicus, UniProt D3ZNG3); assay: Inhibition of rat SPPL2a expressed in human U2OS cells using EGFP-labeled TNFalpha (1 to 77 residues) NLS as substrate after 24 hrs by Hoechst staining based high content imaging assay; assay type: cell-based
T1 sequence (D3ZNG3 whole entry): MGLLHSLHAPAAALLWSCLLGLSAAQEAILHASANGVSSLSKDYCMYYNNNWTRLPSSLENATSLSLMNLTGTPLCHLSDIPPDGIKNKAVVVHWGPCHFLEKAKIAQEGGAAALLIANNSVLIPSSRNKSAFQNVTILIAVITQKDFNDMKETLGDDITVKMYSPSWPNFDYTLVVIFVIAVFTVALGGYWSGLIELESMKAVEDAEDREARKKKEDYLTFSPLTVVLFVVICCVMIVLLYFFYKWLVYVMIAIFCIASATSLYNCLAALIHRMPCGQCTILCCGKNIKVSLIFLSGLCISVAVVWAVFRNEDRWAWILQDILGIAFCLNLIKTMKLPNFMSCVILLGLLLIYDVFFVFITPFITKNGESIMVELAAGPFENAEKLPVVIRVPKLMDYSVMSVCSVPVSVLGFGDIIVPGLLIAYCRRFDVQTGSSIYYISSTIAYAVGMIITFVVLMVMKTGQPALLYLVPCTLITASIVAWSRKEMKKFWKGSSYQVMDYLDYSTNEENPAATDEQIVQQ
Outline: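 Stable U-2 OS line with constitutive rat SPPL2a and doxycycline-inducible rat TNFα(aa1-77)-NTF–EGFP-NLS; 3000 cells/well, 3–4 h at 37 °C, then inhibitor in doxycycline medium, 11-point, 100 μM–1 nM final (0.9% DMSO, 5 μg/mL doxycycline), 24 h. PFA fixation, Hoechst nuclei; nuclear minus cytoplasmic-ring EGFP intensity. Normalised to DMSO and reference-inhibitor controls; IC50 by nonlinear regression.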

Mus musculus [4] = assay: In vivo inhibition of SPPL2a in mouse assessed as accumulation of CD74/p8 in splenocyte lysate at 40 mg/kg administered via oral gavage as single dose measured 16 hrs post dose by Western blot method; assay type: functional, organism-based
Outline: (§1)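 Mice gavaged in 0.5% MC:0.5% Tween or PEG:D5W 3:1. Spleens dissociated, red cells lysed with ACK, 1 × 10^6 cells lysed with protease inhibitors; 18 μg lysate on 10% gel, blotted, CD74 full length and p8 detected with rat anti-mouse CD74 In-1 and Alexa488 anti-rat IgG, LiCor scan; p8/full-length ratio expressed as percent of reference compound ratio.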

Mus musculus [5] = assay: In vivo inhibition of SPPL2a in mouse assessed as accumulation of CD74/p8 in splenocyte lysate at 1 to 3 mg/kg administered via oral gavage as single dose measured 16 hrs post dose by Western blot method; assay type: functional, organism-based; outline: as §1
Rattus norvegicus = assay: In vivo inhibition of SPPL2a in Lewis rat assessed as accumulation of CD74/p8 in blood at 3 mg/kg first dose administered via oral gavage followed by second dose after 8 hrs measured 16 hrs post second dose by Western blot method; assay type: functional, organism-based
Outline: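 Rat blood (200 μL) red cells lysed with RBC lysis buffer three times, pellet lysed in Tris pH 6.8/NaCl/EDTA/Triton X-100/deoxycholate with protease inhibitors; Western blot for CD74/p8 with affinity-purified antibody specific for rat CD74/p8 at 1:200.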

[6] = Total concentration in Lewis rat blood at 1 mg/kg, po bid after 24 hrs by LC/MS/MS analysis; assay type: ADME, organism-based; details: read-out: Drug uptake
[7] = Drug uptake in Lewis rat spleen at 10 mg/kg, po bid after 24 hrs by LC/MS/MS analysis; assay type: ADME, organism-based; details: read-out: Drug uptake
Mus musculus [8] = assay: (§2) Immunomodulatory activity in mouse assessed as reduction in marginal zone B cells in splenocyte at 3 to 30 mg/kg administered via oral gavage bid at 8 and 16 hrs dosing interval between first and second dose respectively for 11 days measured 16 hrs post last dose on day 12 by flow cytometry; assay type: functional, organism-based
Outline: (§3)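 Mice gavaged with compound in 0.5% MC:0.5% Tween or PEG:D5W 3:1. Spleens dissociated in GentleMACS, filtered at 40 μm, ACK red-cell lysis, counted; 1 × 10^6 splenocytes stained 30 min on ice in HBSS/2% FBS/5 mM EDTA with antimouse panels for B-cell subsets (B220, CD21, CD23, IgM, IgD) or dendritic cells (PDCA1, CD11c, MHCII, lineage markers); analyzed on Fortessa flow cytometer.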

Mus musculus [9] = assay: as §2, with “plasmacytoid dendritic” for “marginal zone B”, “by B220 staining based” for “by”; assay type: functional, organism-based; outline: as §3
Plasma [10] = assay: Cmin in mouse plasma at 3 mg/kg, po bid administered at 8 and 16 hrs dosing interval between first and second dose respectively for 11 days measured predose on day 12 by LC/MS/MS analysis; assay type: ADME, organism-based; details: in vivo, read-out: Cmin
Outline: (§4)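 Mice gavaged bid in 0.5% MC:0.5% Tween or PEG:D5W 3:1; trough sample taken before the morning dose; 50 μL retro-orbital blood into LiHep tubes, kept on ice, plasma separated at 2823g for 5 min, stored at −20 °C until analysis.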

Plasma [11] = assay: Cmin in mouse plasma at 30 mg/kg, po bid administered at 8 and 16 hrs dosing interval between first and second dose respectively for 11 days measured predose on day 12 by LC/MS/MS analysis; assay type: ADME, organism-based; details: in vivo, read-out: Cmin; outline: as §4
[12] = Clearance in Sprague-Dawley rat at 1 mg/kg, iv by LC/MS/MS analysis; assay type: ADME, organism-based; details: in vivo
Outline: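 Female Sprague−Dawley rats with femoral artery and vein catheters implanted 96−120 h beforehand; cassette dosing iv 1 mg/kg per compound in NMP/PEG200 (30:70); arterial blood into EDTA tubes at several times, frozen; LC-MS/MS vs standard curve with QCs within 70−130%; noncompartmental analysis.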

[13] = Drug uptake in mouse spleen at 100 mg/kg, po administered as single dose after 4 hrs by LC/MS/MS analysis; assay type: ADME, organism-based; details: read-out: Drug uptake
[14] = Stability in rat liver microsomes at […] preincubated for 3 mins followed by NADPH addition measured after 1 hr in presence of GSH and [13C2-15N-glycine]-GSH by HPLC/MS method; assay type: ADME, microsome; details: read-out: Stability
[15] = Half life in Balb/c mouse at 5 mg/kg, iv by LC/MS/MS analysis; assay type: ADME, organism-based; details: in vivo
Mus musculus [16] = assay: In vivo inhibition of SPPL2a in mouse assessed as accumulation of CD74/p8 in splenocyte lysate at 150 mg/kg administered via oral gavage as single dose measured 16 hrs post dose by Western blot method; assay type: functional, organism-based; outline: as §1

Compound	logP [1]	IC50 [2]	IC50 [3]	inhibition (Mus musculus [4])	inhibition (Mus musculus [5])	inhibition (Rattus norvegicus)	concentration at 24 h [6]	concentration at 24 h [7]	Activity (Mus musculus [8])	Activity (Mus musculus [9])	concentration (Plasma [10])	concentration (Plasma [11])	clearance [12]	concentration at 4 h [13]	remaining at 1 h [14]	half-life [15]	inhibition (Mus musculus [16])
Cc1ncc(F)cc1NC(=O)C[C@H](C(=O)N[C@@H]1C(=O)N2CC3(CC3)CN2C(=O)c2ccccc21)C1CC1	2.3	3730 nM	56 nM	Active	inactive	Active	49 nM	2400 nM	Active	inactive	16 nM	1100 nM	–	–	–	–	–
Cc1ccccc1NC(=O)C[C@@H](C)C(=O)N[C@@H]1C(=O)N2CCCN2Cc2ccccc21	–	–	–	–	–	–	–	–	–	–	–	–	45 mL/min/kg	1440 nM	93.2%	42 min	Active
